Reference: PMC11079110 (Heliyon, 2024)

Tests used:
[1] = target: human KMO (Homo sapiens, UniProt O15229); experiment: Kinetics study; assay type: biochemical; settings: Lineweaver-Burk plots, 0–40 μM compound, 0–20 μM L-Kyn
Procedure, shortened: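 Human KMO was exposed to graded test compound concentrations across a range of L-Kyn concentrations. Reaction velocities were plotted as double reciprocals (Lineweaver-Burk). Inhibition type was assigned from how the x- and y-intercepts, reflecting Km and Vmax, shifted with inhibitor. Each condition was run in triplicate, and the experiments were repeated three times.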

[2] = system: KMO; settings: read-out: IC50 (KMO inhibitor); cited from earlier work

Chain of human KMO (O15229 whole entry): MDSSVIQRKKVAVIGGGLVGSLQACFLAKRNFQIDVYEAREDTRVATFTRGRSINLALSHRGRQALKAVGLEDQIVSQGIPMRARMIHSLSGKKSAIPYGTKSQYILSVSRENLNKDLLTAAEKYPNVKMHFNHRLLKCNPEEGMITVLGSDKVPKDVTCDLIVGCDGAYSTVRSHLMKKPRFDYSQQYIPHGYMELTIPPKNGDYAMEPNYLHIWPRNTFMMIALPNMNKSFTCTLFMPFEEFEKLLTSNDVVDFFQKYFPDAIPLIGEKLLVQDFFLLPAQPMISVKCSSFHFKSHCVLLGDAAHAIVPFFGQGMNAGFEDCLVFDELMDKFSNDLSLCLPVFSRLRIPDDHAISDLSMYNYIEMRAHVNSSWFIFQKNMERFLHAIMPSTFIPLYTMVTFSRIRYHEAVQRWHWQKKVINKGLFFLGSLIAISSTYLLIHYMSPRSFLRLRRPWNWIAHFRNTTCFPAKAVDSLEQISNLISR

| Inhibition type [1] | Inhibition type ([1]; listed as apigenin) | Inhibition type ([1]; listed as genkwanin) | Compound | IC50 [2] |
| --- | --- | --- | --- | --- |
| non-competitive inhibition | non-competitive inhibitors | – | O=c1cc(-c2ccc(O)cc2)oc2cc(O)cc(O)c12 [Apigenin] | – |
| – | – | – | Cc1ccc([C@@H](C)Oc2cc3onc(CCC(=O)O)c3cc2Cl)nn1 [GSK 366] | 0.0023 µM |
| non-competitive inhibition | – | non-competitive inhibitors | COc1cc(O)c2c(=O)cc(-c3ccc(O)cc3)oc2c1 [Genkwanin] | – |
| – | – | – | O=C(O)[C@H]1C[C@@H]1C(=O)c1ccc(Cl)c(Cl)c1 [UPF-648] | 0.02 µM |
